These results are taken from PMC2745083 (Neuropharmacology, 2009).

Structures are written as SMILES.

Data set [1] is described as follows: Brain homogenate analysis for parent compound after i.p. injection. The format is in vivo, Sprague Dawley rats. The settings on record: rat, ~65 min post injection. Summed up: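 Male Sprague Dawley rats (7–8 weeks) under isoflurane/oxygen got the [11C]-labeled test compound i.p. via a butterfly catheter with a saline rinse (3.0 ± 0.4 mCi), followed by 60 min dynamic PET. Animals were decapitated and brains homogenized in water. The homogenate was precipitated with cold acetonitrile, vortexed and centrifuged (2000 rcf, 2 min). The supernatant was spiked with standard, γ-counted and run on HPLC; the co-eluting fraction was counted as a decay-corrected ratio to initial homogenate radioactivity.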

The nature of another data set: LogD determination. The format is physicochemical. The settings on record: octanol/phosphate buffer, pH 7.4. In a few lines: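 Formulated [11C]-labeled test compound was partitioned between octanol and phosphate buffer (pH 7.4), vortexed 2 min and centrifuged 2 min. Both layers were sampled. The octanol layer was serially transferred to fresh octanol/buffer and the procedure repeated, giving six sample sets. Radioactivity was measured in a well counter. logD = log(decay-corrected octanol activity × 10 / decay-corrected buffer activity).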

Data set [2] can be described thus: Plasma protein binding assay. The format is in vitro ADME. To be noted: baboon. In a few lines:
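Formulated [11C]-labeled test compound was incubated 10 min at room temperature in baboon plasma pooled from at least 4 animals. Total activity was sampled, then plasma was ultrafiltered through a Centrifree device (10 min centrifugation) and the filtrate counted. %unbound = Aunbound × 100 / total activity.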

Test in data set [3]: not given
The source holds these as a separate data set.

For data set [4] the following is noted: [acetyl-11C]-SA from published data; ref Hooker et al., 2008; cited from earlier work.
The conditions of data set [5]: [acetyl-11C]-SA from published data; ref Hooker et al., 2008; cited from earlier work. This is another data set of the same source.
For data set [6], the system named is permeability glycoprotein (P-gp). The settings on record: ref Teksin et al., 2009; cited from earlier work.
The conditions of data set [7]: baboon, i.v., acetyl-labeled SA, previous study; ref Hooker, 2008; cited from earlier work.
The conditions of data set [8]: in vivo, 10 mg/kg; cited from earlier work.
[9] abbreviates: female, baboon (Papio anubis), in vivo, iv.

Turning to `CCOCO[C@H]1C[C@@H](C(=O)OC)[C@]2(C)CC[C@H]3C(=O)O[C@H](c4ccoc4)C[C@]3(C)[C@H]2C1=O` [EOM-SB], the “plasma radioactivity that was parent compound” value under setting [9] was roughly 50%. For the same molecule, in data set [1], the “proportion of parent compound remaining in brain homogenate” value is listed as 14% and the “proportion of parent remaining in brain homogenate, fold higher than [11C]-SA” value is roughly 3 fold. For the same molecule, the logD (usually the decadic logarithm of the distribution of all forms, ionised or not, between an organic phase and buffer at a given pH) in the data set “LogD determination” amounted to 2.46 ± 0.01. In addition, the fraction unbound – broadly, the share of the substance not bound to proteins or other matrix – at 10 min in data set [2] was 0.234.

For the molecule `COC(=O)[C@@H]1C[C@H](OC(C)=O)C(=O)[C@H]2[C@@]1(C)CC[C@H]1C(=O)O[C@H](c3ccoc3)C[C@]21C` [SA, Salvinorin A], the “time to be metabolized to ~50% in plasma” value (baboon plasma after i.v. injection) was “under 5 min”. Besides, in data set [3] (baboon, bolus intravenous administration, whole brain ROI), the “maximum average concentration in the brain” value worked out at 0.015 % ID/cm^3. In data set [3] (baboon, i.v., labeled at the methyl ester), the “brain radioactivity at 60 min after injection (cleared to)” value was 0.001%. Moreover, the “Plasma Protein Binding (% unbound)” value in data set [4] was 16.1 % (n = 2). Moreover, in [5], the “LogD (pH 7.4)” value was 2.34 ± 0.09 (n = 4). In [6], the “efflux by permeability glycoprotein (P-gp)” value is on record as “efflux”. Further, the “residual radioactivity in brain at 60 min after injection” value in data set [7] is 0.004 % ID/cm^3. In [8], the “antinociception after 30 minutes” value is recorded as “no detectable antinociception”.

Turning to `COC(=O)[C@@H]1C[C@H](O)C(=O)[C@H]2[C@@]1(C)CC[C@H]1C(=O)O[C@H](c3ccoc3)C[C@]21C` [SB, Salvinorin B], in [3] (setting [9]), the “lower average maximum brain concentration relative to [11C]-SA” value is reported as “approximately 20%”, the “time of peak brain concentration” value amounted to 70 s and the “time to clear to half of maximum brain concentration” value is 6.0 min. In addition, in the data set “LogD determination”, the log distribution coefficient (logD) was determined as 1.5. This molecule had a fraction unbound at 10 min in [2] of 0.473.
